In BindingDB's records for doi:10.1128/aac.00067-07 (Rutgers University, 2007):
≈ marks a conversion by molar mass, not a printed value.

Key:
1,3-beta-glucan synthase [1] = target: 1,3-beta-glucan synthase (Pichia kudriavzevii, UniProt Q4U2W2, F655C); assay: Inhibition of FKS1 T2080K mutant from Candida krusei 100 isolate
Method in brief: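 Glucan synthase enzyme complex isolated from posttreatment strain Ck-100. Caspofungin titrated against the enzyme. Inhibition curve fitted with a two-site competition algorithm to give IC50 in ng/ml.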

1,3-beta-glucan synthase [2] = target: 1,3-beta-glucan synthase (Pichia kudriavzevii, UniProt Q4U2W2); assay: Inhibition of FKS1 from Candida krusei 98 isolate
Method in brief: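 Glucan synthase enzyme complex isolated from the pretreatment clinical strain Ck-98 and titrated with the echinocandin. Inhibition curves were fitted with a sigmoidal variable-slope dose-response model to give IC50 in ng/ml.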

Chain of 1,3-beta-glucan synthase (Pichia kudriavzevii, UniProt Q4U2W2, F655C) (Q4U2W2 entry or part of it F655C): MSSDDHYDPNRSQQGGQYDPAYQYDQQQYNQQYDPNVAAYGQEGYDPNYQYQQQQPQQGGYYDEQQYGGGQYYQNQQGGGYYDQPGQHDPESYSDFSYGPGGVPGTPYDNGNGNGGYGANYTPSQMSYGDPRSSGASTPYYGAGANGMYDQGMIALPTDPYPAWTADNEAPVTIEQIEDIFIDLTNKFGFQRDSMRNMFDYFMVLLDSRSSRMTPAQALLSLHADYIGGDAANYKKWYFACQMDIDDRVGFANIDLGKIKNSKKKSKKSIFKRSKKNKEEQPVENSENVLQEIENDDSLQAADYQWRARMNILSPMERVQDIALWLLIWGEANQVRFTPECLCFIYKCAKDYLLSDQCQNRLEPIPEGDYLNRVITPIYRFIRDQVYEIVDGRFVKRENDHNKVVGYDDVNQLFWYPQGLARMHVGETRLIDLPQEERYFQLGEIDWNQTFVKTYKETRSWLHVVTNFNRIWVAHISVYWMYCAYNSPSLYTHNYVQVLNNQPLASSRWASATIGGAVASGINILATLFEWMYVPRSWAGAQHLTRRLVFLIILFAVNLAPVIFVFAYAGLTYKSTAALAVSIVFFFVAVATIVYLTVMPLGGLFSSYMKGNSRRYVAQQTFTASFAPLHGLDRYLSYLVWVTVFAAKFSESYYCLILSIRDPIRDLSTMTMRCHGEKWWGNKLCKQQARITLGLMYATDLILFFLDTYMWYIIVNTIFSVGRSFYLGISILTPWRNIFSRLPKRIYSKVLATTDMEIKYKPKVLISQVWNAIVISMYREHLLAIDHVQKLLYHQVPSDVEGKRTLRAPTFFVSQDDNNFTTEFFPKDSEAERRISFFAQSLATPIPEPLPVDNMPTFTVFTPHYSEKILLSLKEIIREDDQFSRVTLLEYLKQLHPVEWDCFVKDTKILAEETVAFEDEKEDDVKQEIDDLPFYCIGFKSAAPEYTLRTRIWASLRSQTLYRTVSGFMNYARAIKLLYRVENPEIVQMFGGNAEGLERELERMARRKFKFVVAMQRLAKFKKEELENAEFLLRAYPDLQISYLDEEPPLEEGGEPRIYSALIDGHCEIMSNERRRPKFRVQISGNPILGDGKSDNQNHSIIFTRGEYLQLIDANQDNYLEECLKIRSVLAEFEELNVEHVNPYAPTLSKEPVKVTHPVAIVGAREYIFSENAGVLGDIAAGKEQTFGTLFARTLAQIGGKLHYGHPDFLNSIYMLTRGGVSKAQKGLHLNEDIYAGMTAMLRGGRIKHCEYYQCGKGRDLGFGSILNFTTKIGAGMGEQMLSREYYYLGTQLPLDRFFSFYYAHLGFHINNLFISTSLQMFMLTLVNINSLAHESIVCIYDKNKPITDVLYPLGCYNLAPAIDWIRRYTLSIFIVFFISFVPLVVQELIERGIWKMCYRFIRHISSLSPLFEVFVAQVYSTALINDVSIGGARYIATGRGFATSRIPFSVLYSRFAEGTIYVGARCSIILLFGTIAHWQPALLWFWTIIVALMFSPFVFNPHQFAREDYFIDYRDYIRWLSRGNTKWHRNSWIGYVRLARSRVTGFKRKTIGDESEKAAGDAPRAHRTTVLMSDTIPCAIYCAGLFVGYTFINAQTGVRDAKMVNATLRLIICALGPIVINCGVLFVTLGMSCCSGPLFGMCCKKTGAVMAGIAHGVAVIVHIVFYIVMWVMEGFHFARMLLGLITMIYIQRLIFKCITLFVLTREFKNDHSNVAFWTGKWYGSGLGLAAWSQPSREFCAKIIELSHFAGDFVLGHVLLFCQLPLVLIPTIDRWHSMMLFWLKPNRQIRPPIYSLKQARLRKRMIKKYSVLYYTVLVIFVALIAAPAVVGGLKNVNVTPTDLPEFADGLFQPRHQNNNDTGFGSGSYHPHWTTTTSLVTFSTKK
Chain of 1,3-beta-glucan synthase (Pichia kudriavzevii, UniProt Q4U2W2) (Q4U2W2 whole entry): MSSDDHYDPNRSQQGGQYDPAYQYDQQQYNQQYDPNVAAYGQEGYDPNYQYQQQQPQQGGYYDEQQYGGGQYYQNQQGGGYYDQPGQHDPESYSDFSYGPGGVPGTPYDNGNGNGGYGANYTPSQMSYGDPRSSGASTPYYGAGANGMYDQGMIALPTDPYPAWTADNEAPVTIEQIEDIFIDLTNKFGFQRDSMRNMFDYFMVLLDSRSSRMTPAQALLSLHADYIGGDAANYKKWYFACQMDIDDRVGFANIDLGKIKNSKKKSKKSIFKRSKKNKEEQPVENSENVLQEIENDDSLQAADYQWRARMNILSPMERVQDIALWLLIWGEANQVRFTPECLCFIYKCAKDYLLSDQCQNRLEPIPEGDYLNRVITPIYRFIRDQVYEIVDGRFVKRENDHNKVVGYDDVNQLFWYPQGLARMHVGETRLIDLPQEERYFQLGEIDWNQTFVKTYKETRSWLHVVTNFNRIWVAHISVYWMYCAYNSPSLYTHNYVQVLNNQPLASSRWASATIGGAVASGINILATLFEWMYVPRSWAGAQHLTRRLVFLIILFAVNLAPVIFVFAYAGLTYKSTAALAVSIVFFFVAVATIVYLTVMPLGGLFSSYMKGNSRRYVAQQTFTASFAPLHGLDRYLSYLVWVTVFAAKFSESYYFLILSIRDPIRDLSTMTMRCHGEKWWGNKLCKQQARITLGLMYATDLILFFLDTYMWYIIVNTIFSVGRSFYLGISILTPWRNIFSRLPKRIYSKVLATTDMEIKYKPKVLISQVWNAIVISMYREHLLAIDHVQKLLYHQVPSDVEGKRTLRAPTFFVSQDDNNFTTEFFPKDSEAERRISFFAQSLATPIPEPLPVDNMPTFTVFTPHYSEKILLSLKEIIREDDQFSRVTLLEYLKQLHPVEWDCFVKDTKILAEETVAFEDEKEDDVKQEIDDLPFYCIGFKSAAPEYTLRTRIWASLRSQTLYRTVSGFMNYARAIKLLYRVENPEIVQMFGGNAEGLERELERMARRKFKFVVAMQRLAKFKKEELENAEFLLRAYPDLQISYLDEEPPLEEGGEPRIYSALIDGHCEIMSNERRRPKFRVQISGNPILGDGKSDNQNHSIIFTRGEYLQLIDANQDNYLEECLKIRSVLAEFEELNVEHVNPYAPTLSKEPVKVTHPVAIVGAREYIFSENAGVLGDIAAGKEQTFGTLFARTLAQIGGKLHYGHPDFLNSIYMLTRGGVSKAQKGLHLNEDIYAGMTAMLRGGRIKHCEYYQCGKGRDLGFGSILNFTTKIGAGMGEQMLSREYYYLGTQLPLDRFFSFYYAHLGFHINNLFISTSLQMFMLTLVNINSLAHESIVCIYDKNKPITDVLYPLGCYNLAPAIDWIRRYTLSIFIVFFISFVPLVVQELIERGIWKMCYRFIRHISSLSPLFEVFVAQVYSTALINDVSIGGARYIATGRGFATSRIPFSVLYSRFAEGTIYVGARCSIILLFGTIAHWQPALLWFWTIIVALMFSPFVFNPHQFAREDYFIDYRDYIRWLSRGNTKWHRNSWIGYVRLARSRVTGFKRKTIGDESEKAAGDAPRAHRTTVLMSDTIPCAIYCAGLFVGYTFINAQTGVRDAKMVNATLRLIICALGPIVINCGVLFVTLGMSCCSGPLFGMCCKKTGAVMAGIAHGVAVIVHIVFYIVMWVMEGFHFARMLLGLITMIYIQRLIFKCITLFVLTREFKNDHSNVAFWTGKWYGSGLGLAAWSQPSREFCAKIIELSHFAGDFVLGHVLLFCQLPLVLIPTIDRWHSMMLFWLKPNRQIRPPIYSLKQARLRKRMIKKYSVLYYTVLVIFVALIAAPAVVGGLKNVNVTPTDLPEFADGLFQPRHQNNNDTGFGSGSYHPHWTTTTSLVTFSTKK

**Q.** `CCC(C)CC(C)CCCCCCCCC(=O)N[C@H]1C[C@@H](O)[C@@H](NCCN)NC(=O)[C@@H]2[C@@H](O)CCN2C(=O)[C@H]([C@H](O)CCN)NC(=O)[C@H]([C@H](O)[C@@H](O)c2ccc(O)cc2)NC(=O)[C@@H]2C[C@@H](O)CN2C(=O)[C@H]([C@@H](C)O)NC1=O` (some centres not stated) [CHEBI:474180] was tested. Which IC50 (1,3-beta-glucan synthase [1]) did it give?
**A.** 3.94 µg/mL (≈ 3.61 µM)

**Q.** What about the IC50 (1,3-beta-glucan synthase [2]) of the same compound?
**A.** 0.0068 µg/mL (≈ 0.00622 µM)
